Calls of active or inactive are those of the source. The rule behind the calls is not given here. Starred links: 1 amine or outer side, 2 acyl side, 3 side chain; linkers in the order of their positions; H or OH if unused. Non-standard residues stand in square brackets, D forms with d. Residues, ends and D or L forms follow the SMILES beside them. *: point of attachment. X1 = O=C([C@H](CCCCOS(=O)(=O)O)N[*:1])[*:2]; sY = N[C@@H](Cc1ccc(OS(=O)(=O)O)cc1)C(=O)O; Boc = CC(C)(C)OC(=O)*

This is an account of results in ChEMBL document CHEMBL3244403, “Cholecystokinin (pancreozymin). 4. Synthesis and properties of a biologically active analogue of the C-terminal heptapeptide with epsilon-hydroxynorleucine sulfate replacing tyrosine sulfate” (J Med Chem, 1978).

Data set [1] is filed under the species Cavia porcellus. In words: Agonist activity at cholecystokinin receptor in NIH guinea pig pancreatic acinar cells assessed as induction of amylase secretion at 0.03 to 0.3 nM. In outline: (§1)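 Guinea pig pancreas collagenase-dispersed acini in 100% O2-gassed Hepes buffer pH 7.4 containing 0.5 mM calcium and 5 mM theophylline. Amylase in supernatant assayed in duplicate with Phedabas reagent. Release expressed as % of total cellular amylase appearing in medium during incubation. CCK-(26-33) used as reference.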

Data set [2] is filed under the species Cavia porcellus. The data set is described as follows: Agonist activity at cholecystokinin receptor in NIH guinea pig pancreatic acinar cells assessed as induction of amylase secretion. Put shortly: as §1
The species entered for data set [3] is Cavia porcellus. The data set is described as follows: Agonist activity at cholecystokinin receptor in NIH guinea pig assessed as gall bladder contraction at 7 to 21 ng by in situ assay. The class given is tissue-based. Put shortly:
(§2)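 Guinea pig gall bladder in situ (Ljungberg method), contraction recorded via strain gauge transducer after injection. Peptides first dissolved at 10 μg/mL in physiological saline containing 1 mg/mL NaHCO3 and 1 mg/mL L-cysteine. Response compared with injected standard cholecystokinin in Ivy dog units.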

A short description of data set [4]: Retardation factor of the compound using 1-butanol-AcOH-H2O at ratio of 4:1:1 as solvent system by thin layer chromatography. The class given is physicochemical.
A short description of data set [5]: Retardation factor of the compound using EtOAc-pyridine-AcOH-H2O at ratio of 60:20:6:11 as solvent system by thin layer chromatography. The class given is physicochemical.
Data set [6] is described as follows: Retardation factor of the compound using EtOAc-pyridine-AcOH-H2O at ratio of 120:20:6:11 as solvent system by thin layer chromatography. The class given is physicochemical.
The species named for data set [7] is Cavia porcellus. In words: Agonist activity at cholecystokinin receptor in NIH guinea pig assessed as gall bladder contraction at 7 to 1900 ng by in situ assay. The class given is tissue-based. Put shortly: as §2
For data set [8], the species on record is Cavia porcellus. In words: Agonist activity at cholecystokinin receptor in NIH guinea pig assessed as gall bladder contraction at 7 ng by in situ assay. The class given is tissue-based. Put shortly:
as §2

In the case of `CSCC[C@H](NC(=O)[C@H](Cc1ccc(OS(=O)(=O)O)cc1)NC(=O)[C@@H](N)CC(=O)O)C(=O)NCC(=O)N[C@@H](Cc1c[nH]c2ccccc12)C(=O)N[C@@H](CCSC)C(=O)N[C@@H](CC(=O)O)C(=O)N[C@@H](Cc1ccccc1)C(N)=O`, in data set [1], the outcome was Active.
For the compound `CSCC[C@H](NC(=O)[C@H](CCCCOS(=O)(=O)O)NC(=O)OC(C)(C)C)C(=O)NCC(=O)N[C@@H](Cc1c[nH]c2ccccc12)C(=O)N[C@@H](CCSC)C(=O)N[C@@H](CC(=O)O)C(=O)N[C@@H](Cc1ccccc1)C(N)=O` (Boc-[X1]MGWMDF-NH2), the outcome in data set [2] and in data set [3] was Active. The Rf in data set [4] came to 0.55; in data set [5] it was 0.31; in data set [6], 0.19.
For the compound `CSCC[C@H](NC(=O)[C@H](COS(=O)(=O)O)NC(=O)OC(C)(C)C)C(=O)NCC(=O)N[C@@H](Cc1c[nH]c2ccccc12)C(=O)N[C@@H](CCSC)C(=O)N[C@@H](CC(=O)O)C(=O)N[C@@H](Cc1ccccc1)C(N)=O`, the outcome in data set [2] and in data set [7] was Active.
Consider `CSCC[C@H](NC(=O)[C@H](Cc1ccc(OS(=O)(=O)O)cc1)NC(=O)OC(C)(C)C)C(=O)NCC(=O)N[C@@H](Cc1c[nH]c2ccccc12)C(=O)N[C@@H](CCSC)C(=O)N[C@@H](CC(=O)O)C(=O)N[C@@H](Cc1ccccc1)C(N)=O` (Boc-[sY]MGWMDF-NH2), for which the outcome in data set [2] and in data set [8] was Active.
